Assay [1] can be described thus: Inhibition of Chryseobacterium indologenes metallo-beta-lactamase IND-5 expressed in Escherichia coli BL21(DE3) using nitrocefin reporter substrate. In short, it runs like this:
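Purified IND-5 at 0.1 μM was incubated for 15 min at 30°C with increasing concentrations of zinc chelator.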

For assay [2], the system named is Chryseobacterium indologenes. Nature of the assay: Antimicrobial activity against Chryseobacterium indologenes NF16 isolate assessed as drug level at which microbial resistance was observed by agar dilution method. It is filed as functional. In short, it runs like this: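 Agar dilution per CLSI guidelines, inoculum 5 × 10^5 CFU per spot; E. coli ATCC 25922 run as quality-control strain.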

In assay [3] the test system is Escherichia coli. Nature of the assay: Antimicrobial activity against Escherichia coli HB101 harboring pBC-SK plasmid assessed as drug level at which microbial resistance was observed by agar dilution method. It is filed as functional. A general note: In agar dilution, organisms are placed on agar that contains the substance at set levels.
For assay [4], the system named is Escherichia coli. Nature of the assay: Antimicrobial activity against Escherichia coli HB101 harboring pBC-IND-5 plasmid containing metallo-beta-lactamase IND5 assessed as drug level at which microbial resistance was observed by agar dilution method. The assay is classed as functional.
The subject of assay [5] is Chryseobacterium indologenes. Nature of the assay: Activity of Chryseobacterium indologenes metallo-beta-lactamase IND-5 expressed in Escherichia coli BL21(DE3) assessed as substrate hydrolysis. In short, it runs like this:
(§1)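 Purified IND-5 came from E. coli BL21(DE3)/pET-IND-5, induced with 1 mM IPTG for 2 h at 20°C. It was purified by Mono Q then Mono P chromatography in buffers with 50 μM ZnSO4. Substrate hydrolysis was measured under initial-rate conditions in 30 mM sodium cacodylate pH 6.5 plus 50 μM ZnSO4. Km and kcat came from Hanes linearization and are means of three measurements.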

The subject of assay [6] is Chryseobacterium indologenes. Nature of the assay: Ratio of Kcat to Km of Chryseobacterium indologenes metallo-beta-lactamase IND-5 expressed in Escherichia coli BL21(DE3) assessed as substrate hydrolysis. In outline: as §1
Assay [7] concerns Chryseobacterium indologenes. Nature of the assay: Ratio of Kcat to Km of Chryseobacterium indologenes metallo-beta-lactamase IND-5 expressed in Escherichia coli BL21(DE3) assessed as substrate hydrolysis relative to control. Also noted: scale not given: the % may be the effect or the level left.

The source made the active and inactive calls. No cut-off for these calls is given here.

Usually Ki stands for a measure of affinity in units of concentration, obtained from inhibition or displacement. Take `O=C(O)c1cccc(C(=O)O)n1` [DIPICOLINIC ACID]: the affinity in assay [1], expressed as Ki, was 3 µM.
With `CC1(C)S[C@@H]2[C@H](NC(=O)[C@H](N)c3ccc(O)cc3)C(=O)N2[C@H]1C(=O)O` [AMOXICILLIN], the Activity in assay [2] is above 64 µg/mL; in assay [3] it was 2 µg/mL; in assay [4], above 64 µg/mL.
With `CO[C@@]1(NC(=O)C(C(=O)O)c2ccc(O)cc2)C(=O)N2C(C(=O)O)=C(CSc3nnnn3C)CO[C@@H]21` (stereo partly specified), the result in assay [5] was inactive.
As to `C[C@]1(Cn2ccnn2)[C@H](C(=O)O)N2C(=O)C[C@H]2S1(=O)=O`, in assay [5], the result was inactive.
As for `C[C@H]1[C@H](NC(=O)/C(=N\OC(C)(C)C(=O)O)c2csc(N)n2)C(=O)N1S(=O)(=O)O` [AZTREONAM], in assay [2], the Activity came out at 32 µg/mL. For the same molecule, the outcome in assay [5] was inactive.
Usually Km stands for the concentration of substrate that gives half-maximal velocity. What is called kcat is the number of substrate molecules converted per active site and unit of time at saturation. Usually kcat/Km stands for the turnover number divided by the Michaelis constant. Turning to `CCN1CCN(C(=O)N[C@@H](C(=O)N[C@@H]2C(=O)N3[C@@H]2SC(C)(C)[C@@H]3C(=O)O)c2ccccc2)C(=O)C1=O` [PIPERACILLIN], the Activity amounted to 16 µg/mL in assay [2], 1 µg/mL in assay [3], 4.6% in assay [7] and 32 µg/mL in assay [4]. Besides, the Michaelis constant (Km) in assay [5] was found to be 375 µM. In assay [5], the kcat was determined as 14.6 s⁻¹. The kcat/Km in assay [6] stood at 39000 M⁻¹ s⁻¹.
Regarding `O=C(Cc1cccs1)N[C@@H]1C(=O)N2C(C(=O)O)=C(/C=C/c3ccc([N+](=O)[O-])cc3[N+](=O)[O-])CS[C@H]12`, in assay [5], the Km was 8 µM and the kcat is 4.4 s⁻¹. Further, in assay [6], the kcat/Km came to 550000 M⁻¹ s⁻¹. In addition, in assay [7], the Activity is 65%.
Turning to `CC1(C)[C@H](C(=O)O)N2C(=O)C[C@H]2S1(=O)=O`, in assay [5], the Km worked out at 1300 µM and the kcat stood at 3.3 s⁻¹. The kcat/Km in assay [6] is 2500 M⁻¹ s⁻¹. Further, in assay [7], the Activity turned out to be 0.3%.
Turning to `CC1(C)S[C@@H]2[C@H](NC(=O)C(C(=O)O)c3ccccc3)C(=O)N2[C@H]1C(=O)O` (stereo partly specified), in assay [5], the Km is 320 µM and the kcat was 17 s⁻¹. Further, the kcat/Km in assay [6] was 53000 M⁻¹ s⁻¹. Also, the Activity in assay [7] was 6.3%.
In the case of `CC1(C)S[C@@H]2[C@H](NC(=O)[C@H](N)c3ccccc3)C(=O)N2[C@H]1C(=O)O`, in assay [5], the Km is 150 µM and the kcat turned out to be 10.3 s⁻¹. In assay [6], the kcat/Km was found to be 69000 M⁻¹ s⁻¹. Further, the Activity in assay [7] came out at 8.2%.
Consider `C[C@@H](O)[C@H]1C(=O)N2C(C(=O)O)=C(S[C@@H]3CN[C@H](C(=O)N(C)C)C3)[C@H](C)[C@H]12` [MEROPENEM], for which the Activity in assay [2] was 16 µg/mL; in assay [3], below 0.125 µg/mL; in assay [7] it was 1.8%; in assay [4], 1 µg/mL. Besides, the Km in assay [5] is 280 µM. Further, the kcat in assay [5] is 4.13 s⁻¹. In addition, the kcat/Km in assay [6] turned out to be 15000 M⁻¹ s⁻¹.
Turning to `CO/N=C(\C(=O)N[C@@H]1C(=O)N2C(C(=O)O)=C(COC(C)=O)CS[C@H]12)c1csc(N)n1` [CEFOTAXIME], the Activity in assay [2] was 32 µg/mL; in assay [7], 3.7%; in assay [4] it was 16 µg/mL. Also, the Km in assay [5] amounted to 49 µM. In addition, the kcat in assay [5] is 1.53 s⁻¹. The kcat/Km in assay [6] was 31000 M⁻¹ s⁻¹.
Consider `O=C(O)CN(CCN(CC(=O)O)CC(=O)O)CC(=O)O` [EDETIC ACID], for which the affinity in assay [1], expressed as Ki, was 815 µM.
Consider `CC1(C)S[C@@H]2[C@H](NC(=O)Cc3ccccc3)C(=O)N2[C@H]1C(=O)O`, for which, in assay [5], the Km came to 13 µM and the kcat was found to be 10.9 s⁻¹. Further, the kcat/Km in assay [6] stood at 840000 M⁻¹ s⁻¹. Moreover, in assay [7], the Activity came out at 100%.
Turning to `C[C@@H](O)[C@H]1C(=O)N2C(C(=O)O)=C(SCCNC=N)C[C@H]12` [IMIPENEM ANHYDROUS], the Activity in assay [2] worked out at 32 µg/mL; in assay [3], 0.5 µg/mL; in assay [7], 2.8%; in assay [4] it was 1 µg/mL. In addition, the Km in assay [5] turned out to be 300 µM. For the same molecule, in assay [5], the kcat stood at 7.28 s⁻¹. Besides, in assay [6], the catalytic efficiency (kcat/Km) turned out to be 24000 M⁻¹ s⁻¹.
For `Cc1nnc(SCC2=C(C(=O)O)N3C(=O)[C@@H](NC(=O)Cn4cnnn4)[C@H]3SC2)s1` [CEFAZOLIN], the Activity in assay [2] was determined as 64 µg/mL; in assay [3] it was 1 µg/mL; in assay [7], 2.1%; in assay [4], 64 µg/mL. In addition, the Km in assay [5] was 25 µM. Also, the kcat in assay [5] was 0.46 s⁻¹. Also, the kcat/Km in assay [6] was 18000 M⁻¹ s⁻¹.
Molecule `c1cnc2c(c1)ccc1cccnc12` [PHENANTHROLINE] came in with a Ki in assay [1] of 7.3 µM.
As for `CC(C)(O/N=C(\C(=O)N[C@@H]1C(=O)N2C(C(=O)[O-])=C(C[n+]3ccccc3)CS[C@H]12)c1csc(N)n1)C(=O)O` [CEFTAZIDIME], the Activity in assay [2] was 1 µg/mL; in assay [3], below 0.5 µg/mL; in assay [4], 0.5 µg/mL.
With `CO/N=C(\C(=O)N[C@@H]1C(=O)N2C(C(=O)[O-])=C(C[N+]3(C)CCCC3)CS[C@H]12)c1csc(N)n1`, the results for the Activity in assay [2], in assay [3] and in assay [4] were 0.5 µg/mL, below 0.125 µg/mL and 0.5 µg/mL, respectively. The result in assay [5] was inactive.

Source of the values: ChEMBL document CHEMBL1155138, “Identification and characterization of a new metallo-beta-lactamase, IND-5, from a clinical isolate of Chryseobacterium indologenes” (Antimicrob Agents Chemother, 2007).
